Bioassay records as filed in PubChem BioAssay.
Apaf1 activ – activators of human Apaf-1 apoptosome, primary screen, biochemical, DEVD-Rh110 fluorescence, uHTS. Apoptotic protease-activating factor 1 (Homo sapiens), O14727. Apaf-1 apoptosome caspase-3 activation; active compounds read low. activity change, negative = activation, % at 20 µM. actives 0.31% (n = 330,000). AID 489031, 2010;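 active = activity change at or below -40% at 20 µM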
Target sequence (O14727 whole entry, looked up): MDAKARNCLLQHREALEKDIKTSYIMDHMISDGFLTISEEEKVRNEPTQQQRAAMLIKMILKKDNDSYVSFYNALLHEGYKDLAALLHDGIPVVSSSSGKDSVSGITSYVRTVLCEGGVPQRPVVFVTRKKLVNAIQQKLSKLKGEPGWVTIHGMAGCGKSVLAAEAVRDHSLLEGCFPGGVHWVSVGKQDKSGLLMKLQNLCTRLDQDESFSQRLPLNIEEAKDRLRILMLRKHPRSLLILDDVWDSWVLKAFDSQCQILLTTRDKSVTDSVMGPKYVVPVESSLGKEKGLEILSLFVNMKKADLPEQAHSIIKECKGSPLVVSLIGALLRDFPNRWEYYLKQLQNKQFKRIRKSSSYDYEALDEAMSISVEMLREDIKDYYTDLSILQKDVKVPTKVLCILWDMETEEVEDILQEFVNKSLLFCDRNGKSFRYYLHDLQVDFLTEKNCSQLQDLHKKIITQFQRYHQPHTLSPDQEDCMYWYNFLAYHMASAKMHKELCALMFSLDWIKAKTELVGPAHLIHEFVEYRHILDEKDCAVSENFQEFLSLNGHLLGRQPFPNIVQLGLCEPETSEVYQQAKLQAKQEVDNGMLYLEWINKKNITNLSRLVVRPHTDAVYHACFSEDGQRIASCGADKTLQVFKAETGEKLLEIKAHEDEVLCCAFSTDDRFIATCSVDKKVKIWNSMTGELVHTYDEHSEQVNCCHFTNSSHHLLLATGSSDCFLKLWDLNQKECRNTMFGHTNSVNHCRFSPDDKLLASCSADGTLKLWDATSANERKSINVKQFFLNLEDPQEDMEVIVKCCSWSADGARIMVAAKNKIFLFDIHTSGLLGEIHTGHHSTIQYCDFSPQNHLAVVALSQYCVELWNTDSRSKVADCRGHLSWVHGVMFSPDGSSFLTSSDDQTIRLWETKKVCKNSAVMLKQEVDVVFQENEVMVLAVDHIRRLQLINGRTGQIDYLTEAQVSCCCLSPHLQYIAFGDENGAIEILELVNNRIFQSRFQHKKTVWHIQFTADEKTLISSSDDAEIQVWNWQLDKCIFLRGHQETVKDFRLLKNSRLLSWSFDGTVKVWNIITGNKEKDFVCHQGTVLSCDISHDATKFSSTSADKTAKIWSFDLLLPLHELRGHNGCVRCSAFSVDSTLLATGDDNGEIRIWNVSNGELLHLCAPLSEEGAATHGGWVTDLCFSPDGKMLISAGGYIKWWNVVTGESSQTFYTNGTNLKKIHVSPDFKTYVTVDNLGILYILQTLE
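system = biochemical Apaf-1 apoptosome reconstitution | buffer or medium = 20 mM HEPES pH 7.5 with CHAPS, BSA | also added = dATP and cytochrome c as apoptosome triggers, (Z-DEVD)2-Rh110 substrate | incubation = 30 min compound preincubation and 50 min reaction, both room temperature | measured by = fluorescence, 540 nm emission, 480 nm excitation | read-out basis = Caspase-3 cleavage activity downstream of Apaf-1 activation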
Rh110 interf act – Rh110 fluorescence interference by putative Apaf-1 activators, confirmation, artefact control for Apaf-1 activator project, biochemical, 20 µM; shares compounds with Apaf1 activ; quenched caspase reaction, Ex480/Em540; fluorescence interference (activity change), % at 20 µM, hits read low; 980 tested, under 10 active;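 active = mean activity change at or below -40% when tested at 20 µM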
Apaf-1 act conf – Apaf-1 activators, single-dose retest, confirmation, biochemical, fluorescence, DEVD-Rh110, 20 µM; activity change, negative = activation, % at 20 µM; AID 504617, 2011; shares compounds with Apaf1 activ; reconstituted apoptosome caspase-3 activity; active compounds read low; actives 5% (n = 980);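 active = mean activity change at or below -40%, meaning activation of 40% or more, at 20 µM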
Hits are given with their value; - = inactive; . = no result given. A selection follows.

SMILES	Apaf1 activ	Rh110 interf act	Apaf-1 act conf
CSc1ccccc1NC(=O)c1cc(-c2ccc3c(c2)OCO3)on1	-196.6	-	-
C#CCOCCOCCOCCNc1nc(N2CCN(C(=O)CCCCCCCCCCNC(=O)[C@H](CO)n3cc(CCCSC)nn3)CC2)nc(N2CCN(C(=O)CCCCCCCCCCNC(=O)[C@H](CCCCN)n3cc(C[C@@H](C)CC)nn3)CC2)n1	-	.	.
COc1ccnc(Oc2ccc(F)cc2)c1C#N	-46.9	-	-
CN(C)S(=O)(=O)c1ccc(NC(=O)CN2CCCC2c2ccc3c(c2)OCCCO3)cc1 (stereo unspecified)	-	.	.
COc1cccc2c1C(=O)C=C(C)C2=O	-	.	.
c1coc(-c2nnc(-c3ccco3)nn2)c1	-	.	.
CCOc1ccc(NC(=O)CN(C)C(=O)c2ccc(COc3ccccc3)cc2)cc1OCC	-	.	.
CCCN(CC(=O)Nc1ccccc1C)C(=O)C1CCN(c2ncnc3sc(C)c(C)c23)CC1	-	.	.
COc1cc(/C=C2/C(=O)N(c3ccccc3)N=C2C)ccc1OS(=O)(=O)c1ccccc1	-	.	.
COC(=O)CCC(=O)OC1(C)C(=O)C=C2C=C(C3CC3)N(CC3CC3)C=C2C1=O (stereo unspecified)	-	.	.
Oc1ccc(Br)cc1CNc1cccc2cccnc12	-	.	.
O=C1CC(N2CCN(C3CCc4ccccc4C3)CC2)C(=O)N1c1ccccc1 (stereo unspecified)	-43	-	-
CC1(C)CC(=O)C(C=Nc2ccc(O)c(N=CC3=C(O)CC(C)(C)CC3=O)c2)=C(O)C1	-	.	.
Oc1c(Br)cc(Br)cc1C=Nc1cccc2ncccc12	-	.	.
CCCCCCSc1cc(-c2nc3cnccn3c2NCCCC)ccc1OC	-	.	.
O=C1C(=O)c2ccccc2C(O)=C1CCCCl	-	.	.
CC/C(=N/Nc1ccccc1C)c1cnnc(SC)n1	-	.	.
CC(=O)[C@H]1CC[C@H]2[C@@H]3CCC4=CC(=O)CC[C@]4(C)[C@H]3CC[C@]12C	-	.	.
Cc1ccc(/C=N/NC(=O)c2ccncc2)cc1	-499	-	-
Cn1nc(-c2ccccn2)nc2c(=O)n(C)c(=O)nc1-2	-	.	.
Cc1cccc(NC(=O)c2cc(NC(=O)C3CCCCC3C(=O)O)ccc2N2CCOCC2)c1 (stereo unspecified)	-127	-	-
Cc1[nH]n(-c2ccccc2)c(=O)c1C(C[N+](=O)[O-])c1ccccc1Cl (stereo unspecified)	-	.	.
C=CCNC(=O)c1c(N)n(-c2cccc(S(N)(=O)=O)c2)c2nc3ccccc3nc12	-	.	.
O=C(O)c1cccc(NC2=C(n3nnc4ccccc43)C(=O)c3ccccc3C2=O)c1	-	.	.
COc1ccc(-c2cc(C)no2)cc1S(=O)(=O)N1CCOc2ccccc21	-425.1	-	-
SMILES	Apaf1 activ	Rh110 interf act	Apaf-1 act conf
Cc1cc(C)cc(Oc2coc3cc(OC(=O)c4cccs4)ccc3c2=O)c1	-560.3	-	-
OC(c1cc(C(F)(F)F)nc2c(C(F)(F)F)cccc12)C1CCCCN1 (stereo unspecified)	-	.	.
C[C@@H](CSc1ccc(Br)cc1)CN1CC[C@H](NC(=O)OCc2ccccc2)CCC1=O	-	.	.
O=C1c2ccccc2-c2nnc(-c3ccccc3)cc21	-	.	.
N#Cc1cc2ccc(N3CCOCC3)cc2cc1C#N	-	.	.
COc1cc(OC)c2c(-c3ccccc3)cc(=O)oc2c1C(CCN1CCCC(C)C1)c1ccc2c(c1)OCO2 (stereo unspecified)	-	.	.
Cc1ccccc1OCc1n(CC(=O)OC2CC(C)CCC2C(C)C)c2ccccc2[n+]1C (stereo unspecified)	-	.	.
CCN1CCN(Cc2ccc(NC(=O)c3cc(NC(=O)c4cc(-c5ccc(OC)cc5)n[nH]4)cc(OC)c3)cc2C(F)(F)F)CC1	-	.	.
CCOC(=O)Nc1ccc(NCc2ccc(F)cc2)nc1N	-	.	.
Cc1ccc2c(c1)C(=O)CC(O)(C(F)F)O2 (stereo unspecified)	-71	-	-
COc1ccc2[nH]c3c4c(ccc3c2c1)C(=O)C=CC4=O	-	.	.
COc1cc2c(cc1OC)-c1cc3ccc4c(c3c[n+]1CC2)OCO4	-	.	.
Cc1ccc(-c2csc3nc4c5ccccc5c(NCCCN(C)C)nn4c(=O)c23)cc1	-	.	.
CN1CCN(c2ccc(NC(=O)c3ccc(-c4ccc(Br)cc4)o3)cc2)CC1	-	.	.
O=C(Nc1ccc2nsnc2c1)N1CCCCC1	-	.	.
Cc1ccc(NC2=CC(=O)C(=O)c3ccccc32)cc1	-	.	.
CS(=O)(=O)N(Cc1ccc(C(=O)NN=C2CCCCCC2)cc1)c1ccccc1	-481.9	-	-
COc1ccc(-c2nc(-c3ccccc3)c(-c3cccs3)[nH]2)cc1OC	-373	-	-
NC1=NC[C@H](Cc2ccccc2)N1CCc1cc(C(F)(F)F)cc(C(F)(F)F)c1	-	.	.
COc1ccc(-c2nn(-c3ccccc3)cc2/C=C(/C#N)C(N)=O)cc1[N+](=O)[O-]	-57	-	-
Cc1nc(C(=O)NNC(=O)Nc2ccccc2)cs1	-	.	.
CCCCCCCCCn1c2c(c(=N)c3c1CCC3)CCC2	-	.	.
C=CCNc1nc(Cl)nc(Nc2ccc(OCC)cc2)n1	-51	-	-
NC1=NC[C@H](c2ccccc2)N1CCc1cc(C(F)(F)F)cc(C(F)(F)F)c1	-	.	.
Oc1c(Br)cc(C=Nc2ccc3nc(-c4ccccc4)[nH]c3c2)c(O)c1Br	-	.	.
SMILES	Apaf1 activ	Rh110 interf act	Apaf-1 act conf
COc1cc(Br)c(C(=O)c2nccc3cc(OC)c(OC)cc23)cc1OC	-	.	.
CCCCc1oc2ccccc2c1C(=O)c1cc(I)c(OCCN(CC)CC)c(I)c1	-	.	.
OCCN1CCN(CC/C=C2/c3ccccc3Sc3ccc(Cl)cc32)CC1	-	.	.
CC(=O)N1CCc2cc(Br)cc(S(=O)(=O)NCCCN3CCCC(C)C3)c21 (stereo unspecified)	-41	-	-
Oc1ccc(Br)cc1-c1nc2cnccn2c1NC1CCCC1	-566	-	-
Cc1c(C(=O)Nc2ccncc2)sc2nc(-c3ccc(F)cc3)cn12	-43.8	-	-
O=C(CNC(=O)c1ccc(Br)cc1)c1ccc(Br)cc1	-463.3	-	-
COc1cc(/C=C2\C(=O)N(CCC#N)N=C2C)c(Br)cc1OC(C)C	-	.	.
COC(=O)CCC(=O)OC1(C)C(=O)C=C2C=C(C3CC3)N(C3CCCC3)C=C2C1=O (stereo unspecified)	-	.	.
Cc1oc2c(c1C(=O)O)C(=O)c1ccccc1C2=O	-	.	.
CCCc1cc(C(=O)Nc2sc(C(C)=O)c(C)c2C(=O)OCC)no1	-192	-	-
COc1ccccc1CCn1c(N)c(C#N)c2nc3ccccc3nc21	-	.	.
CN(CC(=O)Nc1cccc(F)c1)C(=O)c1sc2ccccc2c1Cl	-	.	.
